ChEMBL document CHEMBL1145431, “Improved anti-osteoporosis potency and reduced endometrial membrane hyperplasia during hormone replacement therapy with estrogen-RGD peptide conjugates” (2007)
Where a SMILES comes first, the peptide text is derived from it. The star is where a group is joined. X1 = C[C@]12CC[C@@H]3c4ccc(OCC(=O)*)cc4CC[C@H]3[C@@H]1CCC2O

What was measured:
Type in all cases: functional
Mus musculus [1] = experiment: Effect on phosphorus level in mouse at 0.110 mmol/kg, po
In short: (§1)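 Female Kuiming mice (7 weeks old, 30.7 ± 3.1 g) under abdominal OVX, sham group abdominorotomy only. From day 5 after surgery, dosed orally once daily for 4 weeks at 110.3 × 10-3 mmol/kg in 0.5% CMC (0.2 mL), vehicle group CMC alone. Blood drawn retro-orbitally, then left femur and organs removed under pentobarbital (40.0 mg/kg, i.p.).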

Mus musculus [2] = experiment: Effect on mineral content in mouse at 0.1103 mmol/kg, po; in short: as §1
Mus musculus [3] = experiment: Effect on serum calcium level in mouse at 0.1103 mmol/kg, po
In short: (§2)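 Oral OVX Kuiming mouse model, dosed daily for 4 weeks at 110.3 × 10-3 mmol/kg in 0.5% CMC. Retro-orbital blood stood 30 min at room temperature and was spun at 3000 g for 20 min. Serum kept at -20 °C. Calcium read by o-methylphenolphthalein complexone, phosphorus by molybdenum blue, ALP by activity on disodium phenylphosphate substrate.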

Mus musculus [4] = experiment: Effect on serum ALP level in mouse at 0.1103 mmol/kg, po; in short: as §2
Mus musculus [5] = experiment: Increase in body weight in ovariectomized mouse at 0.1103 mmol/kg, ip once daily for 4 weeks
In short: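 Female Kuiming mice (30.7 ± 3.1 g) underwent abdominal OVX; the sham group had abdominorotomy only. From day 5 after surgery, i.p. dosing once daily for 4 weeks at 110.3 × 10-3 mmol/kg in aqueous 0.5% CMC. Body weight was recorded on the day of the last administration.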

Mus musculus [6] = experiment: Effect on serum phosphorus level in ovariectomized mouse at 0.1103 mmol/kg, ip once daily for 4 weeks
In short: (§3)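 OVX Kuiming mice dosed i.p. daily for 4 weeks in 0.5% CMC. Blood taken retro-orbitally on the day after the last dose, stood 30 min, spun at 3000 g for 20 min, serum stored at -20 °C. Calcium by o-methylphenolphthalein complexone, phosphorus by molybdenum blue, ALP by activity with disodium phenylphosphate substrate.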

Mus musculus [7] = experiment: Effect on calcium level in ovariectomized mouse at 0.1103 mmol/kg, ip once daily for 4 weeks
In short: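 Female Kuiming mice (7 weeks, 30.7 ± 3.1 g) ovariectomized, sham group abdominorotomy. From day 5, i.p. once daily for 4 weeks at 110.3 × 10-3 mmol/kg in 0.5% CMC. Left femur cleaned, length measured, defatted in chloroform-methanol (2:1, 2 × 3 h), dried 120 °C 6 h for dry weight, ashed 800 °C 8 h. Mineral content = ash/dry weight. Ash dissolved in 6 N HCl and diluted. Ca by o-methylphenolphthalein complexone, P by molybdenum blue. Lungs and livers weighed directly.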

Mus musculus [8] = experiment: Effect on spleen weight in ovariectomized mouse at 0.1103 mmol/kg, ip once daily for 4 weeks
In short: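 Female Kuiming mice (7 weeks old, 30.7 ± 3.1 g), abdominal OVX under pentobarbital (40.0 mg/kg i.p.). From day 5 after surgery, i.p. injection once daily for 4 weeks, compound in aqueous 0.5% CMC prepared just before use. The day after the last dose, mice were anesthetized and killed, and lungs, livers, spleens and uteri were removed and weighed directly. n = 12, ANOVA, p < 0.05.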

Mus musculus [9] = experiment: Effect on femur ash weight in recipient mouse at 0.011 mmol/kg, ip
In short: (§4)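 Dose-response in OVX Kuiming mice, i.p. daily for 4 weeks in 0.5% CMC at 11.03, 55.15 or 110.3 × 10-3 mmol/kg. Left femur: length, then defatting, drying at 120 °C for 6 h (dry weight), ashing at 800 °C for 8 h. Ash/dry ratio gives mineral content. Ash Ca and P measured colorimetrically. Liver, lung and spleen weighed directly. n = 12, ANOVA.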

Mus musculus [10] = experiment: Effect on calcium level in mouse femur at 0.011 mmol/kg, ip; in short: as §4
Mus musculus [11] = experiment: Effect on serum ALP level in mouse at 0.011 mmol/kg, ip
In short: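 Dose-response in OVX Kuiming mice, i.p. daily for 4 weeks in 0.5% CMC at 11.03, 55.15 or 110.3 × 10-3 mmol/kg. Serum from retro-orbital blood (3000 g, 20 min). Calcium by o-methylphenolphthalein complexone, phosphorus by molybdenum blue, ALP by activity on disodium phenylphosphate. n = 12, ANOVA.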

Mus musculus [12] = experiment: Effect on liver weight in mouse at 0.055 mmol/kg, ip; in short: as §4
Mus musculus [13] = experiment: Effect on liver weight in mouse at 0.011 mmol/kg, ip; in short: as §4
Mus musculus [14] = experiment: Effect on lung weight in mouse at 0.055 mmol/kg, ip; in short: as §4
Mus musculus [15] = experiment: Effect on uterus weight in mouse at 0.011 mmol/kg, ip
In short: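 Dose study in abdominally ovariectomized female Kuiming mice (30.7 ± 3.1 g). Daily i.p. dosing in aqueous 0.5% CMC from day 5 after surgery for 4 weeks, at 110.3, 55.15 or 11.03 × 10-3 mmol/kg. Liver, lung, spleen and uterus were removed after pentobarbital euthanasia and weighed. n = 12, ANOVA, p < 0.05.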

Mus musculus [16] = experiment: Effect on uterus weight in mouse at 0.1103 mmol/kg, po
Mus musculus [17] = experiment: Effect on serum phosphorous level in mouse at […] mmol/kg, ip; in short: as §3
Mus musculus [18] = experiment: Effect on phosphorous level in mouse femur at 0.011 mmol/kg, ip; conditions: in the assay text read “0.11 mmol/kg” for “0.011 mmol/kg”; in short: as §4

Row | SMILES | Activity (Mus musculus [1]) | Ratio (Mus musculus [2]) | Activity (Mus musculus [3]) | Activity (Mus musculus [4]) | Activity (Mus musculus [5]) | Activity (Mus musculus [6]) | Activity (Mus musculus [7]) | Activity (Mus musculus [8]) | Activity (Mus musculus [9]) | Activity (Mus musculus [10]) | Activity (Mus musculus [11]) | Activity (Mus musculus [12]) | Activity (Mus musculus [13]) | Activity (Mus musculus [14]) | Activity (Mus musculus [15]) | Activity (Mus musculus [16]) | Activity (Mus musculus [17]) | Activity (Mus musculus [18])
1 | CC(C)[C@H](NC(=O)[C@H](CC(=O)O)NC(=O)CNC(=O)[C@H](CCCNC(=N)N)NC(=O)COc1ccc2c(c1)CC[C@@H]1[C@@H]2CC[C@]2(C)C(O)CC[C@@H]12)C(=O)O (some centres not stated) (X1-RGDV-OH) | 24.997% | 51.9% | 2.04 mmol/L | 34.521 U/L | 35.2 g | 1.6 mmol/L | 58.35% | 132 mg | 20.6 mg | 42.1% | 38.5 U/L | 1.462 g | 1.48 g | 179 mg | 55.7 mg | 40.7 mg | 1.6 mmol/L | –
2 | C[C@]12CC[C@@H]3c4ccc(OCC(=O)N[C@@H](CCCNC(=N)N)C(=O)NCC(=O)N[C@@H](CC(=O)O)C(=O)N[C@@H](CO)C(=O)O)cc4CC[C@H]3[C@@H]1CCC2O (some centres not stated) (X1-RGDS-OH) | 24.994% | 52.2% | 2.03 mmol/L | 35.211 U/L | 35.2 g | 1.599 mmol/L | 54.885% | 124 mg | 18.1 mg | 41.5% | 40.3 U/L | 1.397 g | 1.42 g | 167 mg | 52.8 mg | 43.2 mg | 1.599 mmol/L | –
3 | C[C@]12CC[C@@H]3c4ccc(OCC(=O)N[C@@H](CCCNC(=N)N)C(=O)NCC(=O)N[C@@H](CC(=O)O)C(=O)N[C@@H](Cc5ccccc5)C(=O)O)cc4CC[C@H]3[C@@H]1CCC2O (some centres not stated) (X1-RGDF-OH) | 25.532% | 52.5% | 2.04 mmol/L | 33.7 U/L | 33.1 g | 1.605 mmol/L | 56.69% | 131 mg | 20.8 mg | 42.9% | 38.6 U/L | 1.407 g | 1.57 g | 155 mg | 60.6 mg | 47.5 mg | 1.605 mmol/L | 25.46%
